ChEMBL document CHEMBL3853361 (ACS Med Chem Lett, 2016)
Calls of active or inactive are those of the source. The calls are words filed in the database; no cut-off is given here.

What was measured:
SK-MEL-28 [1] = assay: Cytostatic activity in human SK-MEL-28 cells harboring BRAF V600E mutant at 10 and 30000 nM measured after 48 hrs resazurin assay
[2] = Drug level in DPBS treated with dabrafenib at 200 uM measured after irradiation of 1130 W/m2 UV-light for 15 mins by HPLC analysis; assay type: physicochemical; conditions: 0.25 h
[3] = Drug level in DMEM treated with dabrafenib at 200 uM measured after irradiation of 226 W/m2 UV-light for 5 mins by HPLC analysis; assay type: physicochemical
[4] = Drug uptake in nucleus of human SK-MEL-28 cells at 100 uM by DAPI-staining based fluorescence microscopic analysis; assay type: ADME, cell-based; conditions: sk-mel-28, 100 µM
Outline: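 SKMEL28 cells incubated with compound at 100 µM and imaged for green autofluorescence by fluorescence microscopy at 60×. Nuclei counterstained with 1 µg/mL DAPI.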

SK-MEL-28 [5] = assay: Cytotoxicity against human SK-MEL-28 cells harboring BRAF V600E mutant at >30000 nM measured after 48 hrs by resazurin assay
[6] = Drug level in human SK-MEL-28 cells treated with dabrafenib at 100 uM followed by UV-light irradiation by DAPI-staining based fluorescence microscopic analysis; assay type: ADME, cell-based; conditions: sk-mel-28, 100 µM
Outline: (§1)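 Fluorescence microscopy of SKMEL28 cells seeded in wells. Cells incubated with parent drug, then exposed to rising doses of 365 nm UV; green autofluorescence of the photoproduct imaged at 10× per well. Nuclei counterstained with 1 µg/mL DAPI. Controls: cells without compound given the highest UV dose.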

[7] = Antiproliferative activity against human SK-MEL-28 cells harboring BRAF V600E mutant assessed as concentration required for total growth inhibition measured after 48 hrs resazurin assay; assay type: functional; conditions: SK-MEL-28, 48 h
Outline: (§2)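 SKMEL28 melanoma cells (BRAF V600E-dependent) exposed to a range of compound concentrations, no UV; growth measured after 48 h incubation. Dose–response curves give GI50, TGI (concentration giving total growth inhibition) and LC50; n = 4, error bars standard deviation.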

[8] = Drug level in DMEM treated with dabrafenib at 200 uM measured after irradiation of 1130 W/m2 UV-light for 15 mins by HPLC analysis; assay type: physicochemical; conditions: 0.25 h
Outline: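 Parent drug dissolved in DMEM cell culture medium, irradiated at 1130 W/m2, then analysed by HPLC. Peak areas converted to concentrations with calibration curves (n = 4).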

[9] = Drug level assessed as compound formation in DMSO using 200 uM dabrafenib measured after daylight exposure for 1 day by HPLC analysis; assay type: physicochemical; conditions: 24 h
[10] = Photostability of the compound in DMSO assessed as photolysis at 200 uM measured after irradiation of 1130 W/m2 UV-light for 15 mins by HPLC analysis; assay type: physicochemical; conditions: 0.25 h
[11] = target: Serine/threonine-protein kinase B-raf (Homo sapiens, UniProt P15056, V600E); assay: Inhibition of recombinant human N-terminal GST-6His tagged BRAF V600E mutant (417 to 766 residues) expressed in baculovirus infected Sf9 cells preincubated with substrate followed by protein and ATP addition measured after 60 mins by scintillation counter method
SK-MEL-28 [12] = assay: Growth inhibition of human SK-MEL-28 cells harboring BRAF V600E mutant preincubated for 1 hr followed by irradiation of 1.13 kW/m2 UV-light for 5 mins measured after 48 hrs resazurin assay; assay type: functional, cell-based
Outline: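 SKMEL28 cells incubated 1 h with compound, then irradiated at 365 nm (1.13 kW/m2) for 5 min; growth measured 48 h after compound addition. GI50, TGI and LC50 taken from dose–response curves; n = 4, standard deviation shown.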

[13] = Drug level assessed as compound formation in DMEM using 200 uM dabrafenib measured after daylight exposure for 1 day by HPLC analysis; assay type: physicochemical; conditions: 24 h
SK-MEL-28 [14] = assay: Cytostatic activity in human SK-MEL-28 cells harboring BRAF V600E mutant at 1 and 30 uM measured after 48 hrs resazurin assay; assay type: functional, cell-based
[15] = Drug metabolism in human SK-MEL-28 cells assessed as photo-induced N-(5-amino-2-tert-butyl)-11-fluorbenzol[f]thiazol-[4,5-h]-quinazolin-10-yl)-2,6-difluorbenzolsulfonamide formation at 100 uM followed by UV-light irradiation by DAPI-staining based fluorescence microscopic analysis; assay type: ADME, cell-based; conditions: sk-mel-28, 100 µM
Outline: as §1

[16] = Photostability of the compound in DMEM at 200 and 1100 uM measured after daylight exposure for 1 day by HPLC analysis; assay type: physicochemical; conditions: 24 h
[17] = Half life of the compound in DMSO at 200 uM measured after irradiation of 226 W/m2 UV-light for 5 mins by HPLC analysis; assay type: physicochemical; conditions: DMSO solution under UV irradiation
[18] = Half life of the compound in DMSO at 200 uM measured after irradiation of 1130 W/m2 UV-light for 15 mins by HPLC analysis; assay type: physicochemical; conditions: DMSO solution under UV irradiation
[19] = Half life of the compound in DPBS at 200 uM measured after irradiation of 1130 W/m2 UV-light for 15 mins by HPLC analysis; assay type: physicochemical; conditions: DPBS solution under UV irradiation
[20] = Stability of the compound in DMEM assessed as thermal decomposition at 200 uM incubated in dark for 1 day by HPLC analysis; assay type: physicochemical; conditions: 24 h
[21] = Photostability of the compound in DMSO at 200 uM measured after daylight exposure for 1 day by HPLC analysis; assay type: physicochemical; conditions: 24 h
SK-MEL-28 [22] = assay: Growth inhibition of human SK-MEL-28 cells harboring BRAF V600E mutant measured after 48 hrs resazurin assay; assay type: functional, cell-based
Outline: as §2

[23] = Photostability of the compound in DMSO at 200 uM measured after irradiation of 226 W/m2 UV-light for 5 mins by HPLC analysis; assay type: physicochemical
[24] = Stability of the compound in DMSO assessed as thermal decomposition at 200 uM incubated in dark for 1 day by HPLC analysis; assay type: physicochemical; conditions: 24 h
[25] = Half life of the compound in DMSO at 200 uM measured after irradiation of 1130 W/m2 W/m2 UV-light for 5 mins by HPLC analysis; assay type: physicochemical; conditions: DMSO solution under UV irradiation

Chain of Serine/threonine-protein kinase B-raf (P15056 2-766 V600E limits assumed): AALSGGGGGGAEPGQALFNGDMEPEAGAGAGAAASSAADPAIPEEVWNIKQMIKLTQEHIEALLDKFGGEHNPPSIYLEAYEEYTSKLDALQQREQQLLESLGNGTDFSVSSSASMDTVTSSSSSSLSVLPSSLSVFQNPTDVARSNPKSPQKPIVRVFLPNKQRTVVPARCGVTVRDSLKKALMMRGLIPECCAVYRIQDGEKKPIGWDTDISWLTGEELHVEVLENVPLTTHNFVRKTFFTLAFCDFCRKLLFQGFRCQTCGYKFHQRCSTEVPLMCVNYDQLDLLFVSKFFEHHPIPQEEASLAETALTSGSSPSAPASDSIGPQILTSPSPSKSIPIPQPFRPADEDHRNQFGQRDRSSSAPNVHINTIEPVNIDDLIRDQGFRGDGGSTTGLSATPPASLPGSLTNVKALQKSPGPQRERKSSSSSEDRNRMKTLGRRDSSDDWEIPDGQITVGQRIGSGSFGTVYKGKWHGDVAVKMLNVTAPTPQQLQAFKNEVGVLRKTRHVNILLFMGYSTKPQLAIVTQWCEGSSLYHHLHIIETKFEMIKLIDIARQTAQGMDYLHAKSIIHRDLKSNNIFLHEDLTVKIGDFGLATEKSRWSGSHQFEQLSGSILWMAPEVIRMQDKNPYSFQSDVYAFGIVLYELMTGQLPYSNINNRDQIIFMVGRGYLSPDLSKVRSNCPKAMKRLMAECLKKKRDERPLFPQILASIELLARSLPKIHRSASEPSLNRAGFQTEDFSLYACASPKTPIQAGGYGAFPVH

Q: With `CC(C)(C)c1nc2c(s1)c1nc(N)ncc1c1ccc(NS(=O)(=O)c3c(F)cccc3F)c(F)c12` as the compound, how does the Activity (SK-MEL-28 [1]) read?
A: Active

Q: What about the Drug metabolism [2] of the same compound?
A: Metabolite_Detected

Q: And the Drug metabolism [3]?
A: Metabolite_Detected

Q: And the Drug uptake [4]?
A: Active

Q: What about the Activity (SK-MEL-28 [5]) of the same compound?
A: Active

Q: And the Drug metabolism [6]?
A: Metabolite_Detected

Q: And the TGI [7]?
A: 8.9 µM

Q: What about the Drug metabolism [8] of the same compound?
A: Metabolite_Detected

Q: What about the Drug metabolism [9] of the same compound?
A: Metabolite_Detected

Q: And the Stability [10]?
A: Unstable

Q: What about the IC50 [11] of the same compound?
A: 280 nM

Q: And the “growth inhibition (GI)” value (SK-MEL-28 [12])?
A: Active

Q: And the Drug metabolism [13]?
A: Metabolite_Detected

Q: For `CC(C)(C)c1nc(-c2cccc(NS(=O)(=O)c3c(F)cccc3F)c2F)c(-c2ccnc(N)n2)s1` [DABRAFENIB], which Activity (SK-MEL-28 [14]) is on record?
A: Active

Q: And the Drug metabolism [15]?
A: Metabolite_Detected

Q: And the Stability [16]?
A: Unstable

Q: What about the half-life at 200 µM [17] of the same compound?
A: 1.08 min

Q: What about the half-life at 200 µM [18] of the same compound?
A: 0.325 min

Q: And the half-life at 200 µM [19]?
A: 2.42 min

Q: And the Stability [20]?
A: Stable

Q: And the Stability [21]?
A: Unstable

Q: And the “growth inhibition (GI)” value (SK-MEL-28 [22])?
A: Active

Q: What about the Stability [23] of the same compound?
A: Unstable

Q: And the “growth inhibition (GI)” value (SK-MEL-28 [12])?
A: Active

Q: And the Stability [24]?
A: Stable

Q: And the half-life at 200 µM [25]?
A: 0.325 min

Q: Which results are given for `CCCS(=O)(=O)Nc1ccc(F)c(C(=O)c2c[nH]c3ncc(-c4ccc(Cl)cc4)cc23)c1F` [VEMURAFENIB]?
A: TGI [7]: 2 µM; growth inhibition (GI) (SK-MEL-28 [12]): Active
